Measured values: publication PMC8929358 (Pharmacology Research & Perspectives, 2021)

Experiments:
[1] = type: in vivo, rat; conditions: oral 100 mg/kg
In short: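 In Sprague Dawley rats given 100 mg/kg [14C]-labelled compound (100 μCi/kg) orally in 0.2% HPMC, heparinized blood was taken by cardiac puncture at 2–168 h. Plasma was precipitated with MeOH/ACN (50:50), dried under N2 and reconstituted. Urine (0–6, 6–24 h) and feces (0–12, 12–24, 24–48 h) were pooled and stored at −80°C. Analysis used accurate-mass LC-MS with offline radiodetection.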

[2] = type: in vivo, rat; conditions: rat, plasma, po, 1 g/kg
[3] = Sulfate conjugation of opicapone in human intestinal S9; type: in vitro ADME; conditions: human intestinal S9 fraction (HIS9), pH 7.4
UGT 1A1 = biological target: T1, UGT 1A1 (Homo sapiens, UniProt P22309); test: Glucuronidation of opicapone by recombinant UGT1A1; type: in vitro ADME; conditions: 20 μM opicapone
T1 sequence (P22309 26-533): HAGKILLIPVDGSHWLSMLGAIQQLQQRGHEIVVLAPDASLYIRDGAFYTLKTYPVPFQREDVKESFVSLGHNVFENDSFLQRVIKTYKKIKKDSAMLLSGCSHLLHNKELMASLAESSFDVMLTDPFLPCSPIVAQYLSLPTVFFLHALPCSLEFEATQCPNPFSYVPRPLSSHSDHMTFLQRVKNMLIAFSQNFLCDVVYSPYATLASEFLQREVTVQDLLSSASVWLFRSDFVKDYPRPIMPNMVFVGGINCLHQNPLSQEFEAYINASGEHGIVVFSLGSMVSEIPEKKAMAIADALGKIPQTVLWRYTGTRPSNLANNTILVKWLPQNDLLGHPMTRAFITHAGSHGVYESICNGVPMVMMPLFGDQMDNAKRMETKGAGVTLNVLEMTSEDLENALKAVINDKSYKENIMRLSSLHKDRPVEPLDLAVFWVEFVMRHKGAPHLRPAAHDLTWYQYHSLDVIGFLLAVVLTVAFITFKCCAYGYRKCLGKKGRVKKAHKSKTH

UGT 2B4 = biological target: T2, UGT 2B4 (Homo sapiens, UniProt P06133); test: Glucuronidation of opicapone by recombinant UGT2B4; type: in vitro ADME; conditions: 20 μM opicapone; incubation period of 60 min
T2 sequence (P06133 24-528): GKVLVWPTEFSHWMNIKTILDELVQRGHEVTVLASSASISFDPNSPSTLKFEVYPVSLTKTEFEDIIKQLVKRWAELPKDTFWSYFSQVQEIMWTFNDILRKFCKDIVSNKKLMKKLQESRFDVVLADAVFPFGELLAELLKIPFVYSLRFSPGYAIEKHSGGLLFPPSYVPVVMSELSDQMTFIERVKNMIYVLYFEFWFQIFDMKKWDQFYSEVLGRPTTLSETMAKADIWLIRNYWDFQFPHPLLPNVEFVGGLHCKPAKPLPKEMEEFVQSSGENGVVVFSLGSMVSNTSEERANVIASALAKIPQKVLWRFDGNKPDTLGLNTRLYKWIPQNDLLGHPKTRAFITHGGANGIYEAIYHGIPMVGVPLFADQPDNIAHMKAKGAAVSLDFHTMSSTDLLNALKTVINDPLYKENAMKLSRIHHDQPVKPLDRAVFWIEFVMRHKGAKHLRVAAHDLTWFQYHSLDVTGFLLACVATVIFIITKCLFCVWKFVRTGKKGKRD

UGT 2B17 = biological target: T3, UGT 2B17 (Homo sapiens, UniProt O75795); test: Glucuronidation of opicapone by recombinant UGT2B17; type: in vitro ADME; conditions: 20 μM opicapone; incubation period of 60 min
T3 sequence (O75795 24-530): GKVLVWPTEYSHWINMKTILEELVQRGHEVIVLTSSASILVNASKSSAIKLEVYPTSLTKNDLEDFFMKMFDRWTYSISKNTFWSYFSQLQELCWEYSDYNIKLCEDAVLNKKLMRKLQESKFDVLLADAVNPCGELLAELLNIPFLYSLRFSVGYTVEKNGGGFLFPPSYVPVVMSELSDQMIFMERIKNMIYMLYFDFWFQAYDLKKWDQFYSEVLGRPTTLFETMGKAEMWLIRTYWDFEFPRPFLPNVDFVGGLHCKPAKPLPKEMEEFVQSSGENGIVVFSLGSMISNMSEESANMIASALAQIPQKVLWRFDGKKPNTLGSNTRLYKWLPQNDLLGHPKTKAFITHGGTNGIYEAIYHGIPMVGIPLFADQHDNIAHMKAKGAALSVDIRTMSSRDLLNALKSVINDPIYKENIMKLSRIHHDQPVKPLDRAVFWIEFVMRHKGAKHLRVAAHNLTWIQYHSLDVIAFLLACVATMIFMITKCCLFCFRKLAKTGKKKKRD

- Plasma, % of total AUC0–168 h of drug-related radioactivity ([1]; ND = not detected): 15.1%
- Time of peak of unchanged opicapone in plasma ([1]; earliest time point analyzed): 2 h
- Feces, % of administered dose ([1]; feces pools 0–48 h, ND = not detected): 6.25%
- Urine, % of administered dose ([1]; urine pools 0–24 h, ND = not detected, 100 mg/kg): 0.1%
- Cmax [2]: 7090 ng/mL
- Km [3]: 8.2 ± 1.1 µM
- Formation of BIA 9-1106 (screening) (UGT 1A1): little amounts
- Metabolite formation (screening) (UGT 2B4): No metabolite formation was detected
- Metabolite formation (screening) (UGT 2B17): No metabolite formation was detected
SMILES: Cc1c(Cl)c(C)[n+]([O-])c(Cl)c1-c1noc(-c2cc(O)c(O)c([N+](=O)[O-])c2)n1 [opicapone, 2,5‐dichloro‐3‐(5‐(3,4‐dihydroxy‐5‐nitrophenyl)‐1,2,4‐oxadiazol‐3‐yl)‐4,6‐dimethylpyridine 1‐oxide]
